In the library only some 1.3% were active in any assay of this set; here they are far more common.
CSN deneddyl inh = inhibitors of human CSN-mediated cullin deneddylation. 0.38% of 360,000 active. Q92905. inhibition, % at 12.5 µM. AID 651999. Purified CSN, SCF-Nedd8-OG deneddylation, fluorescence polarization;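 active = pattern-corrected inhibition above about 35%, with an unprinted fluorescence ratio check between 0.5 and 1.5, limit read from the data, passing the limit was not always enough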;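 note: 0% = enzyme with substrate and 100% = substrate without enzyme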
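Assay system: HEK293T-derived human Csn5 enzyme; quantity: 0.24 nM enzyme; medium: Tris/NaCl/DTT buffer, pH 7.5; also added: substrate SCFSkp2-Nedd8OG, 10 nM; doses: 12.5 µM compound; schedule: 90 min reaction at room temperature; signal: FP; read-out: % inhibition of substrate cleavage by Csn5; benchmarks: substrate-only high control, full reaction low control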
XiGFP reactiv = X-chromosome reactivation activator; XiGFP mouse fibroblasts, % GFP-positive cells imaging, 3 d; cells co-treated with 5-aza-dC sensitizer; scaled so ellipticine positive control = 100%; activation, % at 7.58 µM; 0.055% of 360,000 active;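 active = mean normalized replicate activation at least 10% and every replicate at or above 10%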;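 note: 0% = median of on-plate neutral control wells and 100% = ellipticine 6 µM median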
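Material: SV40-immortalized XiGFP fibroblast cells, line 68-5-11 | Buffer or medium: DMEM containing 5-aza-dC | Dosing: One concentration, pinned | Times: 3 d treatment, 15 min room-temperature fixation | Controls: Ellipticine 6 µM positive control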
TPT1 inhibitor = C. albicans TPT1 enzyme inhibition | AID 1962 | inhibition, % at 5 µM | 0.81% of 300,000 active | recombinant caTPT1, FP RNA substrate dephosphorylation;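 active = inhibition above the mean of all tested compounds plus 3 SD, set per screening campaign, cut at about 24% in these data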;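 note: plate controls were DMSO alone for no effect and ferristatin control at 100 nM for full effect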
HNF4A DNA FP = change in binding of human HNF4 alpha to DNA; 0.3% of 360,000 active; P41235; activity change, % at 10 µM; HNF4a-FITC DNA binding, fluorescence polarization, 1 h; in the data active = activity change above about 30%, passing the limit was not always enough
Target sequence (P41235 whole entry, looked up): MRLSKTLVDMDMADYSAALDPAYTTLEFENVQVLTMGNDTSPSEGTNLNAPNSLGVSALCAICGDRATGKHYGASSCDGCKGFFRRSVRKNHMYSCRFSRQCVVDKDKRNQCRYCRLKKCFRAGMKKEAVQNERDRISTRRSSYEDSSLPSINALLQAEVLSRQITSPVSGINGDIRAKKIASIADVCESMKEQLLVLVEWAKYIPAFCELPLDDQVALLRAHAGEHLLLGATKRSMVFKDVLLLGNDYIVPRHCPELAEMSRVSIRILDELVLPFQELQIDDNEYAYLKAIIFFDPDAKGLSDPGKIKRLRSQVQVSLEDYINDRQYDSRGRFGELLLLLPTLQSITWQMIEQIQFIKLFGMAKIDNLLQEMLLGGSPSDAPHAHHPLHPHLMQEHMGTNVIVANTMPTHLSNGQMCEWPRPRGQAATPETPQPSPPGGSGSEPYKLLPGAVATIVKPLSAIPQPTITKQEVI
aDG glyco act = alpha-DG glycosylation activation; activation, % at 10 µM; Pro5-aDG cells, alpha-DG glycosylation AlphaScreen (IIH6); 0% Pro5, 100% B10-LARGE cell signal; 0.22% of 360,000 active;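 active = activation of at least 8% versus controls, or a plate z-score of at least 8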;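 note: Pro5 are CHO cells carrying HIG-tagged alpha-DG that lacks glycosylation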
Rpn11 inh = Rpn11 (human) deubiquitinase inhibition | AID 588493 | inhibition, % at 20 µM | human 26S proteasome, Ub4-pepOG fluorescence polarization; 20S core pre-blocked with epoxomicin | O00487 | 0.59% of 360,000 active;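 active = inhibition at 20 µM, scaled to each plate's controls, above about 33%, limit read from the data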
TPT1 inh confirm = TPT1 (C. albicans) inhibition, confirmation. inhibition, % at 5 µM. 74% of 2,400 active. shares compounds with TPT1 inhibitor. recombinant caTPT1, fluorescence polarization, RNase T1 coupled;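 active = inhibition above the primary screen limit, the mean inhibition of all tested compounds plus 3 SD, cut at about 25% in these data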
RNase T1 counter = counter-screen for TPT1 inhibitors: inhibitors of Aspergillus oryzae RNase T1. 83% of 2,400 active. shares compounds with TPT1 inhibitor. RNase T1 cleavage, fluorescence polarization, 1536-well. AID 2153. inhibition, % at 5 µM;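 active = inhibition above the solvent-only control well mean plus 3 SD, limit set per screening run, cut at about 23% in these data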;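 note: plate controls were DMSO wells with enzyme for no effect and wells without RNase T1 for full effect; inhibitors block cleavage so intact labeled substrate keeps polarization high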
Target sequence (P00651 whole entry, looked up): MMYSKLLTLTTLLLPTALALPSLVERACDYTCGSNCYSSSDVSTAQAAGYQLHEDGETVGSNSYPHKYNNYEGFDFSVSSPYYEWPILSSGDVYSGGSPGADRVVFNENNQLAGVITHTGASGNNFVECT
Starred values were filed as active, the others as inactive; . = no result shown; + = active, no number.

SMILES	CSN deneddyl inh	XiGFP reactiv	TPT1 inhibitor	HNF4A DNA FP	aDG glyco act	Rpn11 inh	TPT1 inh confirm	RNase T1 counter
O=C(CN1CCN(S(=O)(=O)c2ccc(Br)cc2)CC1)N/N=C/c1ccc(Br)s1	1	0	30*	4	0	4	14	16
O=C1OC(c2cccs2)=N/C1=C\c1ccc(-c2ccccc2Cl)o1	23	.	.	17	0	87*	.	.
C=C(C)CN(CC)c1nc(N)c2c(N)nc3c(c2c1C#N)CC(=O)N3C12CC3CC(CC(C3)C1)C2	19	.	-5	7	0	3	.	.
CCn1c(/C=C/c2c(C)[nH]c3ccccc23)nc2ccccc2c1=O	-1	0	38*	22	0	.	59*	71*
Cc1ccc(N2CN(Cc3ccco3)CNC2=S)c(C)c1	-4	0	48*	-1	0	-1	8	8
O=C(Nc1cccc(Cl)c1)c1cc2c(=O)n3ccccc3nc2s1	-2	0	1	2	0	6	.	.
COc1ccc2[nH]c(=O)c(C(c3nnnn3C(C)(C)C)N(Cc3ccco3)CC3CCCO3)cc2c1 (stereo unspecified)	2	.	-4	0	1	-4	.	.
CC1(C)CC(=O)C(C2=NC3(CCCCCC3)Cc3ccccc32)=C(O)C1	1	0	28*	2	0	5	-1	4
COc1ccc(Cc2c(C(C)(C)C)nc3ccc(C)cn23)c(C)c1	8	.	.	0	0	15	.	.
CCn1c2ccccc2c2cc(N)ccc21	36*	.	26*	36	0	.	28*	40*
Cc1ccc(-c2nc3sc(C#N)c(N)n3c(=O)c2C#N)cc1	29	0	24*	30	0	.	35*	48*
CCOC(=O)/C=c1\s/c(=C\c2c(OCC)ccc3ccccc23)c(=O)n1CC(=O)NCC1CCCO1 (stereo unspecified)	9	.	25*	15	0	.	19	32*
COC(=O)c1ccc(C(=O)Nc2ccc(N)cc2N)cc1	13	.	108*	6	0	.	5	13
CNC[C@@H]1OCCCC[C@@H](C)Oc2ccc(NS(=O)(=O)c3cn(C)cn3)cc2C(=O)N([C@H](C)CO)C[C@@H]1C	.	0	.	.	.	.	.	.
COc1cc(NC(=O)CCc2nc(-c3cccs3)no2)cc(OC)c1OC	5	.	1	6	1	-9	.	.
COc1ccc(CN(C)C[C@H]2Oc3ccc(NS(=O)(=O)c4c(C)noc4C)cc3CC(=O)N([C@H](C)CO)C[C@@H]2C)cc1	.	0	.	.	.	.	.	.
O=C1Nc2ccccc2Oc2cc([N+](=O)[O-])cc(Oc3ccccc3)c21	36*	0	27*	17	1	.	46*	59*
Cc1ccc(NC(=O)CN2C(=O)NC3(CCCC3)C2=O)cc1S(=O)(=O)N1CCCCC1	2	0	.	-1	0	-7	.	.
C[C@@H]1CN([C@H](C)CO)C(=O)c2cc(-c3ccccc3)cnc2O[C@@H]1CN(C)C(=O)NC1CCCC1	.	0	.	.	.	.	.	.
Cc1cc(/C=C2\SC(=S)N(Cc3ccco3)C2=O)c(C)n1-c1ccccc1	24	1	102*	45*	-1	.	98*	106*
O=C(C[n+]1ccccc1)c1ccc(-c2ccccc2)cc1	-2	0	40*	4	0	6	4	9
CCCC1=[N+](CC(=O)c2ccc(C)cc2)CCn2cccc21	-6	0	62*	2	0	12	10	11
O=C1CC(C(F)(F)C(F)(F)C(F)(F)C(F)F)=Nc2ccccc2N1	-2	.	75*	6	0	0	9	14
C[C@@H]1CN([C@H](C)CO)S(=O)(=O)c2ccc(-c3ccncc3)cc2O[C@H]1CN(C)C(=O)C1CCC1	.	0	.	.	.	.	.	.
COc1ccc(NC(=O)N(C)C[C@@H]2Oc3ccc(NS(=O)(=O)c4cccs4)cc3C(=O)N([C@H](C)CO)C[C@H]2C)cc1	.	0	.	.	.	.	.	.
SMILES	CSN deneddyl inh	XiGFP reactiv	TPT1 inhibitor	HNF4A DNA FP	aDG glyco act	Rpn11 inh	TPT1 inh confirm	RNase T1 counter
CN(C)c1ccc(/C=C2\SC(=S)N(Nc3ncc(C(F)(F)F)cc3Cl)C2=O)cc1	-68	.	123*	166	0	.	141*	130*
OC[C@@H]1[C@H](c2ccc(C#CC3(O)CCCC3)cc2)[C@@H]2CN(Cc3cccnc3)CCCCN12	.	0	.	.	.	.	.	.
Oc1c(/C=C/C=C/C=Nc2ccccc2)sc(=S)n1Cc1ccccc1	25	0	43*	43*	0	.	28*	39*
Cc1cccc(CN2C(=O)N/C(=C/c3cc(C)n(-c4cc(C)ccn4)c3C)C2=O)c1	10	.	0	3	0	4	.	.
CCCNC(=O)N1CC2(CCN(C(=O)Cc3cccnc3)CC2)c2c([nH]c3cc(OC)ccc23)[C@H]1CO	.	0	.	.	.	.	.	.
Cc1c(NC(=O)/C(C#N)=C/c2ccc(-c3ccc(Cl)c(Cl)c3)o2)c(=O)n(-c2ccccc2)n1C	3	0	0	7	1	24	.	.
CN(C)CCN1C(=O)C(O)=C(C(=O)c2cc3ccccc3o2)C1c1ccc(N(C)C)cc1 (stereo unspecified)	3	1	32*	0	0	31	21	35*
COCC(=O)Nc1ccc2c(c1)C(=O)N(C)C[C@H](OC)[C@H](C)CN(Cc1ccncc1)[C@@H](C)CO2	.	0	.	.	.	.	.	.
O=C(C1CCOCC1)N1CC[C@H]2[C@H](CO)Nc3ccc(Br)cc3[C@H]21	.	0	.	.	.	.	.	.
O=C(CCCCl)Oc1ccc2cc(-c3ccc4ccccc4n3)c(=O)oc2c1	10	0	49*	18	0	33	35*	42*
COc1ccc2c3c(n(C)c2c1)[C@H](CO)N(Cc1ccccc1)CC31CN(S(C)(=O)=O)C1	.	1	.	.	.	.	.	.

Screens (PubChem)
